SMARCA2 act: increases SMARCA2 function in MMTV reporter cells; MG213 cells, MMTV-luciferase reporter, dexamethasone, overnight; activation, % at 9.1 µM; 370,000 compounds, 1% hits; AID 652017; in the data active = activation above about 7.8%
H9c2 TAG inh: reduces triacylglycerol accumulation in H9c2 cells. Nile Red lipid (TAG) fluorescence; cells loaded with 200 µM oleic acid. inhibition, % at 12.5 µM. 230,000 compounds, 0.66% hits. AID 651582;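 active = pattern-corrected inhibition of lipid staining of at least 50% with the nuclear-stain viability signal not falling by more than 50%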
Vif imaging: HIV Vif inhibition; HEK293T cells, Vif self-association by quenched fluorescence, imaging, 24 h; inhibition, % at 7.49 µM; 340,000 compounds, 0.35% hits; in the data active = inhibition above about 50%, passing the limit was not always enough
SR-BI uptake up: SR-BI HDL lipid transfer activation | 320,000 compounds, 0.096% hits | activation, % at 12.5 µM | CHO ldlA[mSR-BI] cells, DiI-HDL uptake fluorescence, 3 h; 100 = double the neutral-control signal;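 active = mean replicate activation of at least 60% and every replicate at or above 60%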
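Test system: SR-BI-overexpressing, LDLR-lacking CHO cells; Also added: labelled HDL, 10 µg/mL; Measured by: bottom-read cell fluorescence after medium removal, ex 550/em 595 nm; Timing: 3 h uptake period with compound, 37 °C; Buffer or medium: F12, 0.5% BSA, 25 mM HEPES; Doses: single compound concentration, delivered by pin transfer.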
SR-BI HDL uptake: mouse SR-BI HDL lipid transfer inhibition; Q61009; inhibition, % at 12.5 µM; 320,000 compounds, 0.96% hits; ldlA[mSR-BI] CHO cells, DiI-HDL uptake fluorescence, 3 h;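 active = mean replicate inhibition of at least 70% and a set share of replicates each scoring 70 or more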
Target sequence (Q61009 whole entry, looked up): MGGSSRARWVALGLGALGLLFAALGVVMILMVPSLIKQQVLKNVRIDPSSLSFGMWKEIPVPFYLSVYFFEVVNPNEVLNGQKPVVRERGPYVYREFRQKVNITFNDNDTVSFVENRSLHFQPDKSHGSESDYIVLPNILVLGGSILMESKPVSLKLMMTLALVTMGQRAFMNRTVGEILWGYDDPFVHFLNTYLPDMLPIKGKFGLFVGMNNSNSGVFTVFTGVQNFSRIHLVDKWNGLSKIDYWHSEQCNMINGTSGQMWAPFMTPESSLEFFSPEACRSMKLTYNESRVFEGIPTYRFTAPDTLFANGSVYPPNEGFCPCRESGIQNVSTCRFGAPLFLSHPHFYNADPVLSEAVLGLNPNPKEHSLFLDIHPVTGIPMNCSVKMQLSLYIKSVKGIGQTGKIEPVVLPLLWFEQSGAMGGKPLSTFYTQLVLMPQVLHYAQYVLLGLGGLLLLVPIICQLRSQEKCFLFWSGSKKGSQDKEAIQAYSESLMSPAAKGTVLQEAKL
TAG conf: triacylglycerol accumulation inhibition, confirmation; shares compounds with H9c2 TAG inh; H9c2 lipid accumulation, Nile Red fluorescence; cells loaded with 200 µM oleic acid; inhibition, % at 12.5 µM; 990 compounds, 71% hits; AID 651629;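 active = mean inhibition across replicates of 40% or more; inactive = mean inhibition below 40%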
Large screens that a line does not name were inactive (follow-up assays come after a bar, where shown). Only some compounds are listed: those with a hit (about 2.5% of all), similar ones and a draw of the others.

COc1cccc(/C=C/C(=C2\C(=O)N(c3ccccc3)N=C2C)c2ccc(Br)cc2)c1OC	H9c2 TAG inh 79.2 | TAG conf 97.2
Cc1ccccc1NS(=O)(=O)c1ccc(N2CCCC2=O)cc1	H9c2 TAG inh 57.9 | TAG conf inactive
CCOC(=O)[C@@H]1[C@H]2COc3ccc(Br)cc3[C@@H]2N2C(=O)N(c3ccc(C(F)(F)F)cc3)C(=O)[C@@]12C	H9c2 TAG inh 52 | TAG conf 69
O=C(CNS(=O)(=O)c1ccccc1)N1CCN(c2ncccn2)CC1	none (no result: H9c2 TAG inh, Vif imaging, SR-BI uptake up, SR-BI HDL uptake)
COc1cccc(-c2nc(-c3ccc(NC(=O)Cc4ccccc4OC)cc3)no2)c1	H9c2 TAG inh 50.7, SR-BI HDL uptake 78.3 (no result: SMARCA2 act) | TAG conf 55.1
COc1ccc(NS(=O)(=O)c2cccc(C(=O)N/N=C/c3cn(-c4ccccc4)nc3-c3ccccc3)c2)cc1	H9c2 TAG inh 60, SR-BI HDL uptake 96 | TAG conf 62
CCn1ncc(/C=N/N=C2\CCC3C4CCc5cc(O)ccc5C4CCC23C)c1C (stereo not given)	H9c2 TAG inh 52 | TAG conf 48
O=c1cc(-c2ccccc2)[nH]c2ccccc12	H9c2 TAG inh 66.3 | TAG conf 48.7
OCCCn1c(C2CCCN2c2nc(-c3ccc(F)cc3)cs2)nc2cc(C(F)(F)F)ccc21 (stereo not given)	H9c2 TAG inh 60.1 | TAG conf 57.0
NC(Cc1ccc(F)cc1)c1csc(Nc2ccc(C(F)(F)F)cn2)n1 (stereo not given)	H9c2 TAG inh 90 (no result: SR-BI uptake up, SR-BI HDL uptake) | TAG conf 74
CCOC(=O)c1cnn(-c2nc(-c3ccccc3)nc3c2COC(C)(C)C3)c1N	H9c2 TAG inh 53.7 (no result: SR-BI uptake up, SR-BI HDL uptake) | TAG conf inactive
c1ccc(Nc2ccccn2)cc1	none
C=CC[C@@H](CC(=O)N(CCO)Cc1ccccc1)C(=O)N[C@H](COC(=O)[C@@H](CC=C)CC(=O)OC(C)(C)C)Cc1ccccc1	H9c2 TAG inh 50.0 | TAG conf 69.8
CCOC(=O)N1CCN(C(=O)C[C@@H]2C(=O)N(Cc3ccc(OC)cc3)C3=CCN(C(=O)OC(C)(C)C)C[C@]32C(=O)OCC)CC1	none (no result: H9c2 TAG inh, Vif imaging, SR-BI uptake up, SR-BI HDL uptake)
C[C@H](O)[C@@H]1C(=O)N2CCc3c([nH]c4c(-c5ccccc5)cccc34)[C@@H]2C[C@@H]1N(C)C(=O)c1ccccc1F	none (no result: H9c2 TAG inh, Vif imaging, SR-BI uptake up, SR-BI HDL uptake)
CN(Cc1ccccc1)C(=O)c1ccc(Nc2nc(C(N)Cc3ccc(C(F)(F)F)cc3)cs2)nc1 (stereo not given)	none (no result: SR-BI uptake up, SR-BI HDL uptake)
COCCCn1c(SCC(=O)Nc2nc3ccccc3s2)nnc1-c1ccoc1C	H9c2 TAG inh 50.7 | TAG conf inactive
O=C(Nc1ccc2c(c1)OCCO2)c1cc2sccc2n1Cc1ccccc1	H9c2 TAG inh 60.3 | TAG conf inactive
CC(C)NC(=O)N[C@H]1C[C@@H]2O[C@@H](CO)CC[C@@H]2O[C@@H]1CCc1ccc(-c2ccc(F)cc2)cc1	none (no result: H9c2 TAG inh, Vif imaging, SR-BI uptake up, SR-BI HDL uptake)
CN(c1cccc(NC(=O)Nc2cccc(Cl)c2)c1)S(C)(=O)=O	none
CCCCOc1ccccc1NC(=O)Cn1c(-c2nonc2N)nc2ccccc21	H9c2 TAG inh 73 (no result: Vif imaging) | TAG conf 64
Clc1nnc(N/N=C/c2ccccc2)c2ccccc12	none (no result: H9c2 TAG inh)
Cc1nn(-c2ccccc2)c(N2CCCC2)c1/C=N/NC(=S)Nc1ccccc1C(F)(F)F	none (no result: H9c2 TAG inh)
Cc1cc(C)c(NC(=O)CSc2nc3ccc(NC(=O)CSc4nnnn4Cc4ccccc4)cc3s2)c(C)c1	H9c2 TAG inh 55.9 | TAG conf 41.6
CCOC(=O)c1c(C)[nH]c(C)c1S(=O)(=O)NCCc1sccc1C	none (no result: H9c2 TAG inh)
COc1ccc(OC)c(C2CC(c3ccccc3)=NN2C(=S)Nc2ccccc2)c1 (stereo not given)	H9c2 TAG inh 52 | TAG conf 50
CCO[C@@H]1OC(C(=O)N2CCN(Cc3ccc4c(c3)OCO4)CC2)=C[C@H](C)[C@H]1CCCO	H9c2 TAG inh 53 | TAG conf inactive
CCc1cc2c(nc1CC)CCCN2CCOC	none (no result: H9c2 TAG inh, Vif imaging, SR-BI uptake up, SR-BI HDL uptake)
Cc1nc(C(=O)NC2CC2)sc1C1(C)CC(c2ccccc2)=NO1 (stereo not given)	none
CC(C)C(=O)N1CCN(c2ccccc2NC(=O)c2ccc(C#N)cc2F)CC1	none
C=CCN1C(=O)[C@@H](CC(=O)N2CCSCC2)[C@]2(C(=O)OCC)CCCCC/C=C/12	none (no result: H9c2 TAG inh, Vif imaging, SR-BI uptake up, SR-BI HDL uptake)
COc1ccc(NC(=O)Cn2c(-c3ccccc3)cn(-c3ccc(C)cc3)c2=O)cc1	H9c2 TAG inh 56 | TAG conf inactive
COc1cc(Cn2c(-c3nonc3N)nc3ccccc32)ccc1C	H9c2 TAG inh 66 (no result: Vif imaging) | TAG conf 62
CC(C)NC(=O)N(C)C[C@@H]1OCc2cn(nn2)CCCC(=O)N([C@@H](C)CO)C[C@H]1C	none (no result: H9c2 TAG inh, Vif imaging, SR-BI uptake up, SR-BI HDL uptake)
O=C(Nc1ccncc1)C1CCCN(S(=O)(=O)c2cccc3cccnc23)C1 (stereo not given)	H9c2 TAG inh 60 | TAG conf 41
CN1C(=O)c2cc(NC(=O)Nc3ccc(F)c(F)c3)ccc2OC[C@H]2O[C@@H](CC(=O)O)CC[C@H]21	none (no result: H9c2 TAG inh, Vif imaging, SR-BI uptake up, SR-BI HDL uptake)
CC1(C)CCCN(Cc2c(O)ccc3c(=O)c(-c4nc5ccccc5s4)c(N)oc23)C1	H9c2 TAG inh 55.4 (no result: SR-BI uptake up, SR-BI HDL uptake) | TAG conf 67.8
Cc1cccc(-c2ccc3[nH]c4c(c3c2)CCN2C[C@@H]([C@H](C)O)[C@@H](N(C)C(=O)Nc3ccc(F)cc3)C[C@@H]42)c1	H9c2 TAG inh 50 (no result: SR-BI uptake up, SR-BI HDL uptake) | TAG conf 48
CCCC(=O)OC[C@H]1CN(C2CCCC2)S(=O)(=O)c2c(Oc3ccc(C(C)(C)C)cc3)cccc2O1	none (no result: H9c2 TAG inh, Vif imaging, SR-BI uptake up, SR-BI HDL uptake)
O=C(CN1C(=O)CCSc2ccccc21)Nc1ccc(Cl)cc1	none (no result: H9c2 TAG inh, Vif imaging, SR-BI uptake up, SR-BI HDL uptake)
O=S1(=O)c2ccc(N3CCSCC3)cc2Oc2ccccc2CN1Cc1cn(Cc2ccccc2C(F)(F)F)nn1	none (no result: H9c2 TAG inh, Vif imaging, SR-BI uptake up, SR-BI HDL uptake)
Cc1ccc2c(c1)N(C(=O)CCC(=O)NCCCN1CCC(Cc3ccccc3)CC1)CCO2	H9c2 TAG inh 60.8 | TAG conf 59.8
COc1ccc(-c2nn(-c3ccccc3)cc2/C=C/C(=O)OCC(=O)Nc2ccccc2C#N)cc1	H9c2 TAG inh 67.2 | TAG conf 76.8
COC(=O)C1CC2=C(CCCC2=O)N(Cc2ccccc2)C1=O (stereo not given)	none
CCCOc1ccc(-c2c(C(=O)N/N=C/c3ccc(OCC)cc3)nnn2-c2nonc2N)cc1	none (no result: H9c2 TAG inh)
COc1ccc(CNC(=O)C2CCN(c3nc(-c4ccccc4)nc4c3CCC4)CC2)cc1	H9c2 TAG inh 52.4 | TAG conf 41.5
